MPTP block: permeability transition pore inhibition. isolated mouse mitochondria, Ca2+ swelling absorbance, 30 min. inhibition, % at 10 µM. 360,000 tested, 1.4% active;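 active = inhibition of 50% or more, scaled per plate between neutral and stimulator controls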;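 also: 0% = DMSO wells given calcium and 100% = 1 mM EGTA wells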
GRIN3A LBD mod: modulators (binders) of human NR3A ligand-binding domain; 340,000 tested, 2.5% active; Tm shift relative to glycine control, % at 25 µM; NR3A LBD differential scanning fluorimetry, Tm shift; 0% = protein alone, 100% = glycine-bound protein;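 active = melting temperature shift of at least 10% of the positive control shift, at one fixed dose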
SENP1 FRET inh: SENP1 (human) catalytic domain inhibition | Q9P0U3 | recombinant SENP1 catalytic domain, CyPet-SUMO1-YPet FRET cleavage | inhibition, % at 10 µM | 360,000 tested, 0.21% active;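 active = inhibition at least 30% at 10 µM, raw YFP signal under a set limit, fluorescence ratio 0.5 to 1.5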;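 also: 0% = enzyme with DMSO and 100% = no enzyme wells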
Target sequence (Q9P0U3 419-644 limits assumed): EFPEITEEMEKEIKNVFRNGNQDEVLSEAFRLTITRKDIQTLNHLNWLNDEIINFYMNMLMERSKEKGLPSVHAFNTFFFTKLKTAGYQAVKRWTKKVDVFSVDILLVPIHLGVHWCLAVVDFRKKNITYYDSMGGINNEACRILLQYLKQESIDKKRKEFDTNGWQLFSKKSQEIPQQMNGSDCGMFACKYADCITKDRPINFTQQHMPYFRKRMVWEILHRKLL
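Material: hSENP1 catalytic domain, recombinant; medium: Tris pH 8 with BME, BSA, NP40 and catalase; compound: single concentration of 10 µM compound, 0.5% DMSO final; technique: FRET read of cyan and yellow fluorescence; timing: 50 min enzyme reaction, room temperature, light-protected; reagent: SFCypet-SUMO1-SFYpet substrate at 25 nM; control set: no-enzyme low, enzyme-DMSO high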
EBI2 antag: EBI2 (human) antagonism; inhibition, % at 5 µM; P32249; EBI2 beta-arrestin recruitment, luminescence, 7a,25-OHC stimulated; AID 651636; 360,000 tested, 0.81% active; in the data active = inhibition above about 38%;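 also: enzyme fragment complementation signal reports receptor beta-arrestin coupling in cells; 0% = agonist plus DMSO wells and 100% = wells without agonist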
EBI2 antag conf: EBI2 (human) antagonism, single concentration confirmation | shares compounds with EBI2 antag | AID 651997 | EBI2 beta-arrestin luminescence, 7a,25-OHC antagonism | inhibition, % at 5 µM | 2,400 tested, 29% active;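 active = inhibition of at least 50%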
EBI2 agonist: activates EBI2, counter-screen for EBI2 antagonists. shares compounds with EBI2 antag. EBI2-expressing cells, agonist mode, luminescence, 60 min; 0% vehicle, 100% 7α,25-dihydroxycholesterol control. activation, % at 5 µM. 2,400 tested, under 10 active;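 active = activation of at least 50%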
bGal cs: counter-screen for EBI2 antagonists: E. coli beta-galactosidase inhibition. shares compounds with EBI2 antag. purified beta-galactosidase, luminescent Galacton Star, 15 min. inhibition, % at 5 µM. 2,400 tested, 1% active;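 active = replicate-average signal at least 3 plate SD below neutral wells, shown as high inhibition, flagging enzyme-inhibiting false positives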;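 also: 0% = DMSO wells with enzyme and 100% = wells lacking enzyme; higher means stronger loss of beta-gal luminescence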
Numbers without * were called inactive; / = no result shown. Most compounds without a hit are left out; they make up all but 4.4% or so of the library.

SMILES	MPTP block	GRIN3A LBD mod	SENP1 FRET inh	EBI2 antag	EBI2 antag conf	EBI2 agonist	bGal cs
COc1ccccc1N=Cc1c(C)c(C#N)c2[nH]c3ccccc3n2c1=O	14	-24	-36	5	/	/	/
O=[N+]([O-])c1cccc(/C=N/Nc2nc(N3CCOCC3)nc(N3CCOCC3)n2)c1	1	0	2	1	/	/	/
CCOc1ccccc1NC(=O)c1ccc(OCC)c([N+](=O)[O-])c1	-1	0	2	-2	/	/	/
Cc1ccc(S(=O)(=O)N(C)C[C@H]2Oc3cc(C#Cc4ccccc4)ccc3S(=O)(=O)N([C@H](C)CO)C[C@@H]2C)cc1	0	/	-58	14	/	/	/
Cc1cc(C(C)(C)C)cc(S(=O)(=O)Nc2ccc(O)c(C(=O)O)c2)c1C	0	-8	1	-7	/	/	/
Cc1ccc2c(c1)[C@@H](O)C[C@@H](C)N2N=O	-6	0	2	0	/	/	/
CC(C)N1CCCC(C)(C(=O)Nc2nc3ccccc3n2C)C1 (centres undefined)	0	/	0	8	/	/	/
CCOC(=O)c1sc(NC(=O)c2cccs2)cc1C	-1	2	2	3	/	/	/
CC1CCCCN1C(=O)C(=O)c1cn(CC(=O)N2CCCCCC2)c2ccccc12 (centres undefined)	3	1	-2	-8	/	/	/
Cc1cc(OCC(=O)NCc2ccncc2)c2c(C)c(C)c(=O)oc2c1	0	-2	1	2	/	/	/
Cc1cc(Cl)cc(C)c1OCC(=O)N1CCN(c2ncccn2)CC1	-1	0	1	76*	42	-1	-16
CC1CCN(C(=O)c2ccc3ccccc3c2)CC1	0	-1	2	46*	48	0	-1
O=C(COc1ccc(Cl)cc1Cl)N1CCCN(C(=O)COc2ccc(Cl)cc2Cl)CC1	1	5	1	37	/	/	/
CCOc1ccc(NC(=S)Nc2ccccc2C2(C)CC2)cc1	26	-7	2	60*	20	2	4
COc1cc(C)c(CN2CCC(n3nccc3NC(=O)C3CCOC3)CC2)cc1C (centres undefined)	0	1	-2	-8	/	/	/
Cc1ccc(C(=O)NCCN2C3=NC[C@H](C(C)C)N3C[C@H]2Cc2ccc(O)cc2)cc1Br	1	1	0	3	/	/	/
Cc1cccc(OCC(=O)N2CCC(c3ccccc3)C2)c1 (centres undefined)	0	2	0	46*	44	1	3
COc1ccc(NCC(O)COc2ccc(C(C)(C)C)cc2)cc1 (centres undefined)	6	-9	0	70*	52*	-1	5
CCOc1ccc(-c2cn(-c3ccc(OC)cc3)c(SC)n2)cc1	5	1	-1	65*	26	-1	-12
CN(c1ccc([N+](=O)[O-])cc1C(=O)Nc1ccccc1)C1CCCCC1	2	-8	-8	41*	32	0	-13
O=C(COc1ccc(Cl)cc1)N1CCN(Cc2ccc3c(c2)OCO3)CC1	3	2	3	87*	61*	-1	-14
O=C(Nc1ccc2c(c1)OCO2)N1CCN(c2ccccc2Cl)CC1	-1	27*	3	50*	37	-1	3
COc1ccc(C2=CC(=O)C[C@H](c3ccc(OC)cc3)C2)cc1	-1	-1	2	54*	44	-1	-9
Cc1ccc(-c2nnc(SCC(=O)NNC(=O)COc3ccccc3C)n2C)cc1	2	-1	2	53*	9	-1	-4
O=C(NC(c1ccc(F)cc1)c1ccc2ccccc2n1)C1CCN(CCOc2ccc(Cl)cc2)CC1 (centres undefined)	5	/	-9	73*	51*	1	4
CCn1c2ccccc2c2cc(NC(=O)CSc3nccc(=O)[nH]3)ccc21	2	-3	7	-5	/	/	/
CCn1c(SCC(=O)N/N=C/c2ccc(C)o2)nnc1-c1ccccc1	-1	-5	-1	51*	25	3	3

High-throughput results as filed in PubChem BioAssay.
